From ChEMBL document CHEMBL4339225, “Self-assembling Releasable Thiocolchicine-Diphenylbutenylaniline Conjugates” (ACS Med Chem Lett, 2019)

Tests used:
[1] = Drug level treated with 4-{3-[4-(1,2-Diphenyl-but-1-enyl)-phenylcarbamoyl]-propyldisulfanyl}-butyric acid 3-{2-acetoxy-5-[((S)-1,2,3-trimethoxy-10-methylsulfanyl-9-oxo-5,6,7,9-tetrahydro-benzo[a]heptalen-7-ylcarbamoyl)-methylcarbamoyloxymethyl]-phenyl}-propyl ester assessed as Celite-supported formulation of Pseudomonas cepacia lipase PS-mediated compound formation in presence of pH 7 phosphate buffer by reversed-phase HPLC; assay type: ADME
[2] = Drug level treated with 9-[4-(1,2-Diphenyl-but-1-enyl)-phenylcarbamoyl]-nonanoic acid 3-{2-acetoxy-5-[((S)-1,2,3-trimethoxy-10-methylsulfanyl-9-oxo-5,6,7,9-tetrahydro-benzo[a]heptalen-7-ylcarbamoyl)-methylcarbamoyloxymethyl]-phenyl}-propyl ester assessed as porcine pancreas lipase type 2-mediated compound formation in presence of pH 7 phosphate buffer by reversed-phase HPLC; assay type: ADME, Sus scrofa; conditions: pig
Procedure, shortened: (§1)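 Analytical-scale incubation was run overnight in 15:85 DMSO/phosphate buffer (20 mM, pH 7) with 1% n-BuOH and porcine pancreatic lipase. Starting-material hydrolysis and released products were quantified by reversed-phase HPLC.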

HeLa = test: Antiproliferative activity against human HeLa cells assessed as reduction in cell number incubated for 72 hrs; assay type: functional
HepG2 = test: Antiproliferative activity against human HepG2 cells assessed as reduction in cell number incubated for 72 hrs; assay type: functional; conditions: HepG2, 72 h
[3] = Stability assessed as Celite-supported formulation of Pseudomonas cepacia lipase PS-mediated drug hydrolysis in presence of pH 7 phosphate buffer by reversed-phase HPLC; assay type: ADME; conditions: read-out: Drug degradation
MCF7 = test: Antiproliferative activity against human MCF7 cells assessed as reduction in cell number incubated for 72 hrs; assay type: functional; conditions: MCF7, 72 h
[4] = Self-assembling property assessed as zeta potential by dynamic light scattering method; assay type: physicochemical
[5] = Drug metabolism assessed as Celite-supported formulation of Pseudomonas cepacia lipase PS-mediated 4-((4-(4-(1,2-diphenylbut-1-enyl)phenylamino)-4-oxobutyl)disulfanyl)butanoic acid formation in presence of pH 7 phosphate buffer by reversed-phase HPLC; assay type: ADME
[6] = Colloidal stability of the compound in nanoparticle form in Ph 7 PBS at 0.5 mg/mL in presence of 10 to 100 mM KCl; assay type: physicochemical; conditions: buffer
Procedure, shortened: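 Nanoparticles were held at 0.5 mg/mL in PBS buffered to pH 7.4, with KCl at 0, 10, 25, 50 and 100 mM. Zeta potential and hydrodynamic diameter were recorded at each ionic strength.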

[7] = Self-assembling property assessed as hydrodynamic diameter by dynamic light scattering method; assay type: physicochemical
[8] = Self-assembling property assessed as polydispersity index by dynamic light scattering method; assay type: physicochemical
[9] = Colloidal stability of the compound in nanoparticle form at 0.5 mg/mL at acidic pH conditions; assay type: physicochemical
Procedure, shortened: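 Zeta potential was measured against pH at 0.5 mg/mL nanoparticle concentration and fixed ionic strength (1 mM KCl). pH was adjusted across 2–12 with 0.1 M NaOH or HCl. Hydrodynamic diameter was also followed over the same range.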

[10] = Drug metabolism assessed as Celite-supported formulation of Pseudomonas cepacia lipase PS-mediated 2-Amino-N-((S)-1,2,3-trimethoxy-10-methylsulfanyl-9-oxo-5,6,7,9-tetrahydro-benzo[a]heptalen-7-yl)-acetamide trifluoroacetic acid formation in presence of pH 7 phosphate buffer by reversed-phase HPLC; assay type: ADME
[11] = Stability assessed as porcine pancreas lipase type 2-mediated drug hydrolysis in presence of pH 7 phosphate buffer by reversed-phase HPLC; assay type: ADME, Sus scrofa; conditions: pig, porcine pancreas lipase type 2, pH 7; read-out: Drug degradation; procedure, shortened: as §1
[12] = Drug metabolism assessed as porcine pancreas lipase type 2-mediated 10-(4-(1,2-diphenylbut-1-enyl)phenylamino)-10-oxodecanoic acid formation in presence of pH 7 phosphate buffer by reversed-phase HPLC; assay type: ADME, Sus scrofa; conditions: pig; procedure, shortened: as §1

SMILES | Drug uptake [1] | Drug uptake [2] | GI50 (HeLa) [µM] | GI50 (HepG2) [µM] | metabolised [3] [%] | GI50 (MCF7) [µM] | Activity [4] [mV] | Drug metabolism [5] | Stability [6] | Activity [7] [nm] | Activity_index [8] | Stability [9] | Drug metabolism [10] | metabolised [11] [%] | Drug metabolism [12]
COc1cc2c(c(OC)c1OC)-c1ccc(SC)c(=O)cc1[C@@H](NC(=O)CN)CC2 | Active | Active | – | – | – | – | – | – | – | – | – | – | – | – | –
CC/C(=C(\c1ccccc1)c1ccc(N)cc1)c1ccccc1 | Active | Active | > 30 | 28.2 | – | – | – | – | – | – | – | – | – | – | –
CC/C(=C(\c1ccccc1)c1ccc(NC(=O)CCCSSCCCC(=O)OCCCc2cc(COC(=O)NCC(=O)N[C@H]3CCc4cc(OC)c(OC)c(OC)c4-c4ccc(SC)c(=O)cc43)ccc2OC(C)=O)cc1)c1ccccc1 | – | – | 2.8 | > 30 | 88 | 0.71 | -46.47 | Metabolite_Detected | Stable | 344 | 0.147 | Unstable | Metabolite_Detected | – | –
CC/C(=C(\c1ccccc1)c1ccc(NC(=O)CCCCCCCCC(=O)OCCCc2cc(COC(=O)NCC(=O)N[C@H]3CCc4cc(OC)c(OC)c(OC)c4-c4ccc(SC)c(=O)cc43)ccc2OC(C)=O)cc1)c1ccccc1 | – | – | 4.2 | > 30 | – | 0.87 | -33.51 | – | Stable | 412.9 | 0.17 | Unstable | – | 85 | Metabolite_Detected
CC/C(=C(\c1ccccc1)c1ccc(NC(=O)CCCSSCCCC(=O)O)cc1)c1ccccc1 | – | – | > 30 | > 30 | – | > 30 | – | – | – | – | – | – | – | – | –
CC/C(=C(\c1ccccc1)c1ccc(NC(=O)CCCCCCCCC(=O)O)cc1)c1ccccc1 | – | Active | > 30 | 25.6 | – | > 30 | – | – | – | – | – | – | – | – | –
